Converted amounts (≈) assume the structure as drawn.
Tests used:
[1] = Inhibition of bocillin FL binding to penicillin-susceptible Streptococcus pneumoniae OC 8865 penicillin-binding protein 2a
Outline: (§1)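 S. pneumoniae OC 8865 PBPs assayed in whole cells; drug competition followed by Bocillin FL labeling and imaging of labeled PBPs. IC50 is 50% inhibition of Bocillin FL binding compared with a no-drug control.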

[2] = Inhibition of bocillin FL binding to penicillin-susceptible Streptococcus pneumoniae OC 8865 penicillin-binding protein 2b; outline: as §1
[3] = Inhibition of bocillin FL binding to penicillin-resistant Streptococcus pneumoniae OC 8819 penicillin-binding protein 2x
Outline: (§2)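 Whole S. pneumoniae cells were used rather than isolated membranes. Cells were competed with drug and then labeled with Bocillin FL, and PBP bands were visualized by fluorescence imaging. IC50 is the drug concentration that inhibits Bocillin FL binding to each PBP by 50% relative to a no-drug control.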

[4] = Inhibition of bocillin FL binding to penicillin-resistant Streptococcus pneumoniae OC 8819 penicillin-binding protein 2a; outline: as §2
[5] = target: T1, Penicillin-binding protein 3 (Staphylococcus aureus, UniProt Q5D1F0); test: Inhibition of bocillin FL binding to methicillin-susceptible Staphylococcus aureus ATCC 29213 penicillin-binding protein 3
T1 sequence (Q5D1F0 whole entry): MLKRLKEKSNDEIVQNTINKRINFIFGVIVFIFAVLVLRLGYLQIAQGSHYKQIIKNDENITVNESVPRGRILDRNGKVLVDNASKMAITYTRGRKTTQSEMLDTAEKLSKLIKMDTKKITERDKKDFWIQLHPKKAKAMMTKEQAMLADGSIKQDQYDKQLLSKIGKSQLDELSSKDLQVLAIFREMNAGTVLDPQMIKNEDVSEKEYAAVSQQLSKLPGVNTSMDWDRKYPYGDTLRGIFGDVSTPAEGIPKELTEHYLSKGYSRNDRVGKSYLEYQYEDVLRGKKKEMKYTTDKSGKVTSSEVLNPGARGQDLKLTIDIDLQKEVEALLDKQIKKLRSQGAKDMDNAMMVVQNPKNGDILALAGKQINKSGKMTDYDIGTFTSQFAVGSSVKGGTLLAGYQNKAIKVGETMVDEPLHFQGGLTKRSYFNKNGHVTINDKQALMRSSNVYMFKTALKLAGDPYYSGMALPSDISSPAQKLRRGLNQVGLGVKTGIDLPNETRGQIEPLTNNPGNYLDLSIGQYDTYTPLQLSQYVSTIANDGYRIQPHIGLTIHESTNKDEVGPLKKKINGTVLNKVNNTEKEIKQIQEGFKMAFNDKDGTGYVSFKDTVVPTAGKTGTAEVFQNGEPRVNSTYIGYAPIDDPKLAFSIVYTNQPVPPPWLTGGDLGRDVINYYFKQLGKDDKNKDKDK
Outline: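 Isolated S. aureus ATCC 29213 PBPs exposed to drug over 0.001 μg/ml to 50 μg/ml, followed by Bocillin FL labeling and fluorescence imaging. IC50 is 50% inhibition of Bocillin FL binding relative to no-drug control.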

Staphylococcus aureus = test: Antibacterial activity against methicillin-susceptible Staphylococcus aureus ATCC 29213 by CLSI method; assay type: functional
[6] = Inhibition of bocillin FL binding to penicillin-susceptible Streptococcus pneumoniae OC 8865 penicillin-binding protein 1a; outline: as §2
[7] = target: T2, Penicillin-binding protein 1B (Pseudomonas aeruginosa, UniProt Q9X6W0); test: Inhibition of bocillin FL binding to Pseudomonas aeruginosa PAO1 penicillin-binding protein 1b
T2 sequence (Q9X6W0 whole entry): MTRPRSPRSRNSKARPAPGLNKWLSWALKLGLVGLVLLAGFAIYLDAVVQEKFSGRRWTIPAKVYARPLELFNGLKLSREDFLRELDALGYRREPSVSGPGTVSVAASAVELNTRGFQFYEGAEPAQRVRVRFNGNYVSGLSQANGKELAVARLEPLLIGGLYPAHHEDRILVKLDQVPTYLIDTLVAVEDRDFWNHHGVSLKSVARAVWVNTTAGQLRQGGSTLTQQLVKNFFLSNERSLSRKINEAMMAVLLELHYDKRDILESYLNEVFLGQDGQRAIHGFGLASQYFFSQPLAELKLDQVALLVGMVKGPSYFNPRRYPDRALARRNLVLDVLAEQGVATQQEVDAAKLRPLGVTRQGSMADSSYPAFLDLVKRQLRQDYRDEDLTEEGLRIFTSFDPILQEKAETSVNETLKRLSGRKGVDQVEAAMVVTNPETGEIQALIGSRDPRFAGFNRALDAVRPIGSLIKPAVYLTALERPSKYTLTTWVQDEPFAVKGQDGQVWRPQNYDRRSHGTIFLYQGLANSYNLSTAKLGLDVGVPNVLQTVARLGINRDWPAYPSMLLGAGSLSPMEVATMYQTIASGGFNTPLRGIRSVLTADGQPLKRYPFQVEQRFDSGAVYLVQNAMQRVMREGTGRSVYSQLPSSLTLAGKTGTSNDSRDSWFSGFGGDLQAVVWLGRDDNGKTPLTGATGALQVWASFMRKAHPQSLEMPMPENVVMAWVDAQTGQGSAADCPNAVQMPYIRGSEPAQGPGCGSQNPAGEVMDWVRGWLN
Outline: (§3)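 Isolated P. aeruginosa PAO1 PBPs; drug added at 10 concentrations, 0.06 μg/ml to 32 μg/ml, before Bocillin FL labeling. Labeled PBPs imaged. IC50 is the drug level cutting Bocillin FL binding by 50% versus a no-drug sample.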

[8] = target: T3, Penicillin-binding protein 2 (Pseudomonas aeruginosa, UniProt Q9X6V3); test: Inhibition of bocillin FL binding to Pseudomonas aeruginosa PAO1 penicillin-binding protein 2; outline: as §3
T3 sequence (Q9X6V3 whole entry): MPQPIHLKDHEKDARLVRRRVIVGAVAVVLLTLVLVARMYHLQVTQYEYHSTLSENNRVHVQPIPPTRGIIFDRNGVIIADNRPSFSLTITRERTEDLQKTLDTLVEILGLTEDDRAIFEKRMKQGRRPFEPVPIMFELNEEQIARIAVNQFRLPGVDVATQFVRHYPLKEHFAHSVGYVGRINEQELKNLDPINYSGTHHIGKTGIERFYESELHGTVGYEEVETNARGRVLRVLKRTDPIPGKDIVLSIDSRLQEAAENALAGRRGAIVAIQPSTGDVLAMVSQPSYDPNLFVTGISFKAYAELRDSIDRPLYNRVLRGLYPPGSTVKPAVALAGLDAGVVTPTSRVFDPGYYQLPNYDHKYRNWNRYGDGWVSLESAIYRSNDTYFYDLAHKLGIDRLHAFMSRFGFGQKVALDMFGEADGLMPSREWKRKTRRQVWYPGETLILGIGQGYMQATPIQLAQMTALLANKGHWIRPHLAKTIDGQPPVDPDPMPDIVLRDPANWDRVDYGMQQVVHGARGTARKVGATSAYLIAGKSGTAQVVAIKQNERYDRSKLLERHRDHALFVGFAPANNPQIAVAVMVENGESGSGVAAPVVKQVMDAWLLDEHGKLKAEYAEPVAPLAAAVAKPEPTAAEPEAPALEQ

[9] = target: Penicillin-binding protein 3 (Pseudomonas aeruginosa, UniProt Q51504); test: Inhibition of bocillin FL binding to Pseudomonas aeruginosa PAO1 penicillin-binding protein 3; outline: as §3
[10] = Inhibition of bocillin FL binding to Pseudomonas aeruginosa PAO1 penicillin-binding protein 5/6; outline: as §3

Penicillin-binding protein 3 (Pseudomonas aeruginosa, UniProt Q51504), sequence (Q51504 whole entry): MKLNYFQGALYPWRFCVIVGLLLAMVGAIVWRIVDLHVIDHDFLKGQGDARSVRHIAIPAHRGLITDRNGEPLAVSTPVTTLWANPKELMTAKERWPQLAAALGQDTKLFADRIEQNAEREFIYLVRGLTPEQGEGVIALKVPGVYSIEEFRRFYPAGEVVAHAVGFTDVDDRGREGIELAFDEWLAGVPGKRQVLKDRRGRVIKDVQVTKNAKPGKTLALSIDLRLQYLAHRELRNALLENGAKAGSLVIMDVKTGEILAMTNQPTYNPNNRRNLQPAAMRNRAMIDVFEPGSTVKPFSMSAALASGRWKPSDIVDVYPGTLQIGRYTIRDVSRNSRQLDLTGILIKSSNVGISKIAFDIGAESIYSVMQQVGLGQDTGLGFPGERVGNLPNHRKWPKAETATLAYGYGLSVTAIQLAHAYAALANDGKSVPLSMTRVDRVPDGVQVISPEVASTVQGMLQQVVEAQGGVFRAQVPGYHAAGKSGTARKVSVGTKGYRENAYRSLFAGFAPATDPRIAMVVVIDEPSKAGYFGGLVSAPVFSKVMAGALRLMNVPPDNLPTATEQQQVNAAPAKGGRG

**Q.** With `CO/N=C(\C(=O)N[C@@H]1C(=O)N2C(C(=O)O)=C(CSc3nc(=O)c(O)nn3C)CS[C@H]12)c1csc(N)n1` (stereo in doubt) [CEFTRIAXONE] as the molecule, how does the IC50 [1] read?
**A.** 0.1 µg/mL (≈ 0.18 µM)

**Q.** What about the IC50 [2] of the same molecule?
**A.** > 1 µg/mL

**Q.** What about the IC50 [3] of the same molecule?
**A.** 8 µg/mL (≈ 14.4 µM)

**Q.** And the IC50 [4]?
**A.** 0.5 µg/mL (≈ 0.902 µM)

**Q.** And the IC50 [5]?
**A.** 1800 nM

**Q.** And the MIC (Staphylococcus aureus)?
**A.** 2 µg/mL (≈ 3.61 µM)

**Q.** What about the IC50 [6] of the same molecule?
**A.** 0.01 µg/mL (≈ 0.018 µM)

**Q.** For `CC(C)(O/N=C(\C(=O)N[C@@H]1C(=O)N2C(C(=O)[O-])=C(C[n+]3ccccc3)CS[C@H]12)c1csc(N)n1)C(=O)O` [CEFTAZIDIME], which IC50 [7] is on record?
**A.** 9150 nM

**Q.** What about the IC50 [8] of the same molecule?
**A.** > 58500 nM

**Q.** And the IC50 [9]?
**A.** 183 nM

**Q.** What about the IC50 [10] of the same molecule?
**A.** > 32 µg/mL

**Q.** Which results are given for `Nc1nc(/C(=N/O)C(=O)N[C@@H]2C(=O)N3C(C(=O)O)=C(/C=C4\CCN([C@@H]5CCNC5)C4=O)CS[C@H]23)ns1` [CEFTOBIPROLE]?
**A.** IC50 [1]: 0.03 µg/mL (≈ 0.0561 µM); IC50 [2]: 0.06 µg/mL (≈ 0.112 µM); IC50 [3]: 1 µg/mL (≈ 1.87 µM); IC50 [4]: 0.1 µg/mL (≈ 0.187 µM); IC50 [7]: 935 nM; IC50 [8]: 5610 nM; IC50 [9]: 187 nM; IC50 [10]: > 32 µg/mL; IC50 [5]: 93.5 nM; MIC (Staphylococcus aureus): 0.25 µg/mL (≈ 0.468 µM); IC50 [6]: 0.03 µg/mL (≈ 0.0561 µM)
